From ChEMBL document CHEMBL1255475, “Mutant prevention concentrations of four carbapenems against gram-negative rods” (2010)
≈ marks a conversion by molar mass, not a printed value.

Legend:
Assay type in all cases: functional
Klebsiella pneumoniae [1] = test: Antibacterial activity against beta-lactamase-positive ESBL-negative Klebsiella pneumoniae E477 incubated up to 7 days by agar dilution method; conditions: E477, 168 h
Escherichia coli [2] = test: Antibacterial activity against beta-lactamase-positive ESBL-positive Escherichia coli E456 incubated up to 7 days by agar dilution method; conditions: E456, 168 h
Summary of the method: (§1)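 MIC by CLSI agar dilution, with quality-control strains in each run. Beta-lactamase status was set by 30 μg cefazolin Kirby-Bauer disk diffusion. ESBL status was set by cefotaxime and ceftazidime disks (30 μg) with and without clavulanic acid (10 μg).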

Escherichia coli [3] = test: Antibacterial activity against beta-lactamase-negative Escherichia coli E425 assessed as mutant prevention concentration after overnight incubation
Escherichia coli [4] = test: Antibacterial activity against beta-lactamase-negative Escherichia coli E424 […] by agar dilution method
Klebsiella pneumoniae [5] = test: Antibacterial activity against beta-lactamase-positive ESBL-negative Klebsiella pneumoniae E480 assessed as mutant prevention concentration after overnight incubation
Summary of the method: (§2)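 Overnight growth on blood trypticase soy agar (35°C, air) was resuspended in 0.9% saline and counted on drug-free Mueller-Hinton agar. […] Colonies were retested by agar dilution to confirm mutants. MPC was the lowest concentration preventing resistant-mutant growth.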

Klebsiella pneumoniae [6] = test: Antibacterial activity against beta-lactamase-negative Klebsiella pneumoniae E418 incubated up to 7 days by agar dilution method; conditions: E418, 168 h
Klebsiella pneumoniae [7] = test: Antibacterial activity against beta-lactamase-positive ESBL-negative Klebsiella pneumoniae E479 incubated up to 7 days by agar dilution method; conditions: E479, 168 h
Summary of the method: (§3)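 MPC determination: overnight cultures on blood trypticase soy agar at 35°C in air were resuspended in 0.9% saline, and CFU were counted on drug-free Mueller-Hinton agar. […] Growth was retested by agar dilution to confirm mutants. MPC was the lowest concentration preventing resistant-mutant growth.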

Escherichia coli [8] = test: Antibacterial activity against beta-lactamase-positive ESBL-negative Escherichia coli E412 incubated up to 7 days by agar dilution method; conditions: E412, 168 h; summary of the method: as §1
Klebsiella pneumoniae [9] = test: Antibacterial activity against beta-lactamase-negative Klebsiella pneumoniae E362 incubated up to 7 days by agar dilution method; conditions: E362, 168 h
Klebsiella pneumoniae [10] = test: Antibacterial activity against beta-lactamase-positive ESBL-negative Klebsiella pneumoniae E481 assessed as mutant prevention concentration after overnight incubation; summary of the method: as §2
Escherichia coli [11] = test: Antibacterial activity against beta-lactamase-positive ESBL-negative Escherichia coli E437 incubated up to 7 days by agar dilution method; conditions: E437, 168 h; summary of the method: as §1
Klebsiella pneumoniae [12] = test: Antibacterial activity against beta-lactamase-positive ESBL-negative Klebsiella pneumoniae E511 incubated up to 7 days by agar dilution method; conditions: E511, 168 h
Escherichia coli [13] = test: Antibacterial activity against beta-lactamase-positive ESBL-positive Escherichia coli E459 assessed as mutant prevention concentration after overnight incubation; summary of the method: as §2
Klebsiella pneumoniae [14] = test: Antibacterial activity against beta-lactamase-negative Klebsiella pneumoniae E360 assessed as mutant prevention concentration after overnight incubation
Klebsiella pneumoniae [15] = test: Antibacterial activity against beta-lactamase-positive ESBL-negative Klebsiella pneumoniae E507 incubated up to 7 days by agar dilution method; conditions: E507, 168 h; summary of the method: as §3
Escherichia coli [16] = test: Antibacterial activity against beta-lactamase-positive ESBL-negative Escherichia coli E484 incubated up to 7 days by agar dilution method; conditions: E484, 168 h
Klebsiella pneumoniae [17] = test: Antibacterial activity against beta-lactamase-positive ESBL-negative Klebsiella pneumoniae E509 assessed as mutant prevention concentration after overnight incubation; summary of the method: as §2
Klebsiella pneumoniae [18] = test: Antibacterial activity against beta-lactamase-negative Klebsiella pneumoniae E358 assessed as mutant prevention concentration after overnight incubation
Klebsiella pneumoniae [19] = test: Antibacterial activity against beta-lactamase-positive ESBL-positive Klebsiella pneumoniae E478 incubated up to 7 days by agar dilution method; conditions: E478, 168 h
Klebsiella pneumoniae [20] = test: Antibacterial activity against beta-lactamase-negative Klebsiella pneumoniae E357 assessed as mutant prevention concentration after overnight incubation
Escherichia coli [21] = test: Antibacterial activity against beta-lactamase-positive ESBL-negative Escherichia coli E437 assessed as mutant prevention concentration after overnight incubation; summary of the method: as §2
Escherichia coli [22] = test: Antibacterial activity against beta-lactamase-positive ESBL-positive Escherichia coli E460 assessed as mutant prevention concentration after overnight incubation; summary of the method: as §2
Klebsiella pneumoniae [23] = test: Antibacterial activity against beta-lactamase-negative Klebsiella pneumoniae E419 assessed as mutant prevention concentration after overnight incubation; summary of the method: as §2
Klebsiella pneumoniae [24] = test: Antibacterial activity against beta-lactamase-positive ESBL-negative Klebsiella pneumoniae E473 assessed as mutant prevention concentration after overnight incubation; summary of the method: as §2
Klebsiella pneumoniae [25] = test: Antibacterial activity against beta-lactamase-negative Klebsiella pneumoniae E419 incubated up to 7 days by agar dilution method; conditions: E419, 168 h
Klebsiella pneumoniae [26] = test: Antibacterial activity against beta-lactamase-positive ESBL-negative Klebsiella pneumoniae E479 assessed as mutant prevention concentration after overnight incubation; summary of the method: as §2
Escherichia coli [27] = test: Antibacterial activity against beta-lactamase-positive ESBL-positive Escherichia coli E465 incubated up to 7 days by agar dilution method; conditions: E465, 168 h; summary of the method: as §1
Escherichia coli [28] = test: Antibacterial activity against beta-lactamase-positive ESBL-negative Escherichia coli E484 assessed as mutant prevention concentration after overnight incubation; summary of the method: as §2
Escherichia coli [29] = test: Antibacterial activity against beta-lactamase-negative Escherichia coli E409 […] by agar dilution method
Escherichia coli [30] = test: Antibacterial activity against beta-lactamase-negative Escherichia coli E345 assessed as mutant prevention concentration after overnight incubation
Klebsiella pneumoniae [31] = test: Antibacterial activity against beta-lactamase-positive ESBL-negative Klebsiella pneumoniae E511 assessed as mutant prevention concentration after overnight incubation; summary of the method: as §2
Klebsiella pneumoniae [32] = test: Antibacterial activity against beta-lactamase-positive ESBL-positive Klebsiella pneumoniae E476 incubated up to 7 days by agar dilution method; conditions: E476, 168 h
Pseudomonas aeruginosa [33] = test: Antibacterial activity against Pseudomonas aeruginosa P334 assessed as mutant prevention concentration after overnight incubation
Pseudomonas aeruginosa [34] = test: Antibacterial activity against Pseudomonas aeruginosa P338 assessed as mutant prevention concentration after overnight incubation
Acinetobacter baumannii [35] = test: Antibacterial activity against Acinetobacter baumannii A929 assessed as mutant prevention concentration after overnight incubation
Acinetobacter baumannii [36] = test: Antibacterial activity against Acinetobacter baumannii A928 assessed as mutant prevention concentration after overnight incubation
Acinetobacter baumannii [37] = test: Antibacterial activity against Acinetobacter baumannii A898 assessed as mutant prevention concentration after overnight incubation
Pseudomonas aeruginosa [38] = test: Antibacterial activity against Pseudomonas aeruginosa P327 assessed as mutant prevention concentration after overnight incubation
Acinetobacter baumannii [39] = test: Antibacterial activity against Acinetobacter baumannii A896 assessed as mutant prevention concentration after overnight incubation
Acinetobacter baumannii [40] = test: Antibacterial activity against Acinetobacter baumannii A910 assessed as mutant prevention concentration after overnight incubation
Pseudomonas aeruginosa [41] = test: Antibacterial activity against Pseudomonas aeruginosa P335 assessed as mutant prevention concentration after overnight incubation
Pseudomonas aeruginosa [42] = test: Antibacterial activity against Pseudomonas aeruginosa P369 assessed as mutant prevention concentration after overnight incubation
Pseudomonas aeruginosa [43] = test: Antibacterial activity against Pseudomonas aeruginosa P363 assessed as mutant prevention concentration after overnight incubation
Pseudomonas aeruginosa [44] = test: Antibacterial activity against Pseudomonas aeruginosa P340 assessed as mutant prevention concentration after overnight incubation
Pseudomonas aeruginosa [45] = test: Antibacterial activity against Pseudomonas aeruginosa P365 assessed as mutant prevention concentration after overnight incubation

Row | SMILES | MPC (Escherichia coli [3]) [µg/mL] | MPC (Klebsiella pneumoniae [5]) [µg/mL] | MPC (Klebsiella pneumoniae [10]) [µg/mL] | MPC (Escherichia coli [13]) [µg/mL] | MPC (Klebsiella pneumoniae [14]) [µg/mL] | MPC (Klebsiella pneumoniae [17]) [µg/mL] | MPC (Klebsiella pneumoniae [18]) [µg/mL] | MPC (Klebsiella pneumoniae [20]) [µg/mL] | MPC (Escherichia coli [21]) [µg/mL] | MPC (Escherichia coli [22]) [µg/mL] | MPC (Klebsiella pneumoniae [23]) [µg/mL] | MPC (Klebsiella pneumoniae [24]) [µg/mL] | MPC (Klebsiella pneumoniae [26]) [µg/mL] | MPC (Escherichia coli [28]) [µg/mL] | MPC (Escherichia coli [30]) [µg/mL] | MPC (Klebsiella pneumoniae [31]) [µg/mL] | other results
1 | C[C@@H](O)[C@H]1C(=O)N2C(C(=O)O)=C(S[C@@H]3CN[C@H](C(=O)Nc4cccc(C(=O)O)c4)C3)[C@H](C)[C@H]12 | 0.03 | 32 | 8 | 0.06 | 0.03 | 64 | 0.03 | 0.03 | 0.125 | 0.5 | 0.03 | 32 | 64 | 128 | 0.03 | 64 | MIC (Klebsiella pneumoniae [1]): 8 mg/L (≈ 16.8 µM); MIC (Escherichia coli [2]): 0.125 mg/L (≈ 0.263 µM); MIC (Escherichia coli [4]): 0.016 mg/L (≈ 0.0336 µM); MIC (Klebsiella pneumoniae [6]): 0.06 mg/L (≈ 0.126 µM); MIC (Klebsiella pneumoniae [7]): 8 mg/L (≈ 16.8 µM); MIC (Escherichia coli [8]): 0.06 mg/L (≈ 0.126 µM); MIC (Klebsiella pneumoniae [9]): 0.016 mg/L (≈ 0.0336 µM); MIC (Escherichia coli [11]): 0.06 mg/L (≈ 0.126 µM); MIC (Klebsiella pneumoniae [12]): 8 mg/L (≈ 16.8 µM); MIC (Klebsiella pneumoniae [15]): 8 mg/L (≈ 16.8 µM); MIC (Escherichia coli [16]): 8 mg/L (≈ 16.8 µM); MIC (Klebsiella pneumoniae [19]): 8 mg/L (≈ 16.8 µM); MIC (Klebsiella pneumoniae [25]): 0.016 mg/L (≈ 0.0336 µM); MIC (Escherichia coli [27]): 0.25 mg/L (≈ 0.526 µM); MIC (Escherichia coli [29]): 0.016 mg/L (≈ 0.0336 µM); MIC (Klebsiella pneumoniae [32]): 8 mg/L (≈ 16.8 µM)
2 | C[C@@H](O)[C@H]1C(=O)N2C(C(=O)O)=C(SCCNC=N)C[C@H]12 [IMIPENEM ANHYDROUS] | 0.5 | >16 | 16 | 0.5 | 1 | >32 | 0.5 | 1 | 1 | 0.5 | 1 | 16 | 32 | >16 | 0.5 | 64 | MPC (Pseudomonas aeruginosa [33]): 16 µg/mL; MPC (Pseudomonas aeruginosa [34]): 16 µg/mL; MPC (Acinetobacter baumannii [35]): 1 µg/mL; MPC (Acinetobacter baumannii [36]): 1 µg/mL; MPC (Acinetobacter baumannii [37]): 4 µg/mL; MPC (Pseudomonas aeruginosa [38]): 16 µg/mL; MPC (Acinetobacter baumannii [39]): 1 µg/mL; MPC (Acinetobacter baumannii [40]): 8 µg/mL; MPC (Pseudomonas aeruginosa [41]): 32 µg/mL; MPC (Pseudomonas aeruginosa [42]): 32 µg/mL; MPC (Pseudomonas aeruginosa [43]): 32 µg/mL; MPC (Pseudomonas aeruginosa [44]): 2 µg/mL; MPC (Pseudomonas aeruginosa [45]): 16 µg/mL
